In ChEMBL document CHEMBL5303300, “EUbOPEN Chemogenomics Library - Multiplex” (2023):
“And” between values parts separate entries of the source, which are not always exact repeats. Equal values may be shown once.

Tested on: HEK-293T
Experiment: Multiplex assay against HEK293T
Format: toxicity, cell-based
Settings: human, number of replicates 2
Procedure, shortened: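 Values for tubulin, mitochondrial-mass and membrane-permeability phenotypes are per cents of cells with healthy nuclei. These cells were identified by CellPathfinder machine-learning gating of live cells that had been stained at seeding with Hoechst33342, BioTracker Green Microtubule Cytoskeleton Dye, MitoTracker Red and Annexin V Alexa Fluor 680 and imaged on a CQ1 microscope at 37°C and 5% CO2 after compound addition. The gating first set Hoechst high-intensity objects apart from normal cells, then split normal cells into healthy, pyknosed or fragmented nuclei, and pyknosed cells into mitotic or apoptotic.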

[1] = 12 h, 1 µM, compound concentration 1 uM
[2] = 12 h, 10 µM, compound concentration 10 uM
[3] = 24 h, 1 µM, compound concentration 1 uM
[4] = 24 h, 10 µM, compound concentration 10 uM
[5] = 48 h, 1 µM, compound concentration 1 uM
[6] = 48 h, 10 µM, compound concentration 10 uM

Structure (SMILES): CN1CCc2cc(Nc3ncc(C(F)(F)F)c(NCc4cc[nH]n4)n3)ccc2C1
- Population Apoptotic (%) [1]: 85% and 72%
- Population Fragmented Nuclei (%) [1]: 4% and 3%
- Population Healthy Nuclei (%) [1]: 77% and 78%
- Population Hoechst High Intensity Objects (%) [1]: 14% and 11%
- Population Membrane Permeable-Phenotype (%) [1]: 1%
- Population Mitochondria Different-Phenotype (%) [1]: 41% and 47%
- Population Mitotic Cells (%) [1]: 14% and 27%
- Population Normal (%) [1]: 85% and 88%
- Population Pyknosed Nuclei (%) [1]: 17%
- Population Tubulin-Different-Phenotype (%) [1]: 35% and 44%
- Total Cell Count [1]: 280 and 291
- Population Apoptotic (%) [2]: 64% and 85%
- Population Fragmented Nuclei (%) [2]: 5%
- Population Healthy Nuclei (%) [2]: 89%
- Population Hoechst High Intensity Objects (%) [2]: 10% and 13%
- Population Membrane Permeable-Phenotype (%) [2]: 0%
- Population Mitochondria Different-Phenotype (%) [2]: 38% and 43%
- Population Mitotic Cells (%) [2]: 35% and 14%
- Population Normal (%) [2]: 89% and 86%
- Population Pyknosed Nuclei (%) [2]: 5%
- Population Tubulin-Different-Phenotype (%) [2]: 66% and 70%
- Total Cell Count [2]: 377 and 312
- Population Apoptotic (%) [3]: 83% and 72%
- Population Fragmented Nuclei (%) [3]: 4% and 5%
- Population Healthy Nuclei (%) [3]: 81% and 73%
- Population Hoechst High Intensity Objects (%) [3]: 20% and 13%
- Population Membrane Permeable-Phenotype (%) [3]: 0%
- Population Mitochondria Different-Phenotype (%) [3]: 37% and 43%
- Population Mitotic Cells (%) [3]: 16% and 27%
- Population Normal (%) [3]: 79% and 86%
- Population Pyknosed Nuclei (%) [3]: 14% and 20%
- Population Tubulin-Different-Phenotype (%) [3]: 38% and 42%
- Total Cell Count [3]: 267 and 261
- Population Apoptotic (%) [4]: 63% and 80%
- Population Fragmented Nuclei (%) [4]: 5% and 4%
- Population Healthy Nuclei (%) [4]: 87%
- Population Hoechst High Intensity Objects (%) [4]: 11% and 13%
- Population Membrane Permeable-Phenotype (%) [4]: 1% and 0%
- Population Mitochondria Different-Phenotype (%) [4]: 58% and 60%
- Population Mitotic Cells (%) [4]: 36% and 20%
- Population Normal (%) [4]: 88% and 86%
- Population Pyknosed Nuclei (%) [4]: 7% and 8%
- Population Tubulin-Different-Phenotype (%) [4]: 73% and 71%
- Total Cell Count [4]: 315 and 284
- Population Apoptotic (%) [5]: 80% and 72%
- Population Fragmented Nuclei (%) [5]: 7% and 5%
- Population Healthy Nuclei (%) [5]: 79%
- Population Hoechst High Intensity Objects (%) [5]: 16% and 14%
- Population Membrane Permeable-Phenotype (%) [5]: 1%
- Population Mitochondria Different-Phenotype (%) [5]: 40% and 36%
- Population Mitotic Cells (%) [5]: 19% and 27%
- Population Normal (%) [5]: 83% and 85%
- Population Pyknosed Nuclei (%) [5]: 13% and 15%
- Population Tubulin-Different-Phenotype (%) [5]: 36%
- Total Cell Count [5]: 285 and 307
- Population Apoptotic (%) [6]: 46% and 75%
- Population Fragmented Nuclei (%) [6]: 3% and 4%
- Population Healthy Nuclei (%) [6]: 84% and 82%
- Population Hoechst High Intensity Objects (%) [6]: 14% and 18%
- Population Membrane Permeable-Phenotype (%) [6]: 0% and 1%
- Population Mitochondria Different-Phenotype (%) [6]: 65% and 67%
- Population Mitotic Cells (%) [6]: 53% and 25%
- Population Normal (%) [6]: 85% and 81%
- Population Pyknosed Nuclei (%) [6]: 11% and 12%
- Population Tubulin-Different-Phenotype (%) [6]: 71% and 72%
- Total Cell Count [6]: 303 and 280

Structure (SMILES): C=CC(=O)Nc1cccc(C)c1Nc1ncc2cc(-c3c(Cl)c(OC)cc(OC)c3Cl)ccc2n1
- Population Apoptotic (%) [1]: 39% and 35%
- Population Fragmented Nuclei (%) [1]: 3%
- Population Healthy Nuclei (%) [1]: 87%
- Population Hoechst High Intensity Objects (%) [1]: 7% and 5%
- Population Membrane Permeable-Phenotype (%) [1]: 2% and 1%
- Population Mitochondria Different-Phenotype (%) [1]: 16% and 12%
- Population Mitotic Cells (%) [1]: 60% and 64%
- Population Normal (%) [1]: 92% and 94%
- Population Pyknosed Nuclei (%) [1]: 8% and 9%
- Population Tubulin-Different-Phenotype (%) [1]: 40% and 41%
- Total Cell Count [1]: 760 and 929
- Population Apoptotic (%) [2]: 71% and 67%
- Population Fragmented Nuclei (%) [2]: 4%
- Population Healthy Nuclei (%) [2]: 71% and 77%
- Population Hoechst High Intensity Objects (%) [2]: 20% and 14%
- Population Membrane Permeable-Phenotype (%) [2]: 2% and 3%
- Population Mitochondria Different-Phenotype (%) [2]: 42% and 39%
- Population Mitotic Cells (%) [2]: 28% and 32%
- Population Normal (%) [2]: 79% and 85%
- Population Pyknosed Nuclei (%) [2]: 24% and 18%
- Population Tubulin-Different-Phenotype (%) [2]: 55% and 47%
- Total Cell Count [2]: 374 and 381
- Population Apoptotic (%) [3]: 35% and 39%
- Population Fragmented Nuclei (%) [3]: 6% and 4%
- Population Healthy Nuclei (%) [3]: 85% and 88%
- Population Hoechst High Intensity Objects (%) [3]: 5% and 7%
- Population Membrane Permeable-Phenotype (%) [3]: 1% and 0%
- Population Mitochondria Different-Phenotype (%) [3]: 4% and 6%
- Population Mitotic Cells (%) [3]: 64% and 60%
- Population Normal (%) [3]: 94% and 92%
- Population Pyknosed Nuclei (%) [3]: 7%
- Population Tubulin-Different-Phenotype (%) [3]: 26% and 25%
- Total Cell Count [3]: 1252 and 1297
- Population Apoptotic (%) [4]: 70% and 60%
- Population Fragmented Nuclei (%) [4]: 5% and 3%
- Population Healthy Nuclei (%) [4]: 71% and 77%
- Population Hoechst High Intensity Objects (%) [4]: 17% and 11%
- Population Membrane Permeable-Phenotype (%) [4]: 2% and 0%
- Population Mitochondria Different-Phenotype (%) [4]: 32% and 24%
- Population Mitotic Cells (%) [4]: 29% and 40%
- Population Normal (%) [4]: 83% and 88%
- Population Pyknosed Nuclei (%) [4]: 23% and 18%
- Population Tubulin-Different-Phenotype (%) [4]: 32% and 29%
- Total Cell Count [4]: 453 and 428
- Population Apoptotic (%) [5]: 12%
- Population Fragmented Nuclei (%) [5]: 12% and 9%
- Population Healthy Nuclei (%) [5]: 84% and 87%
- Population Hoechst High Intensity Objects (%) [5]: 8% and 11%
- Population Membrane Permeable-Phenotype (%) [5]: 5% and 2%
- Population Mitochondria Different-Phenotype (%) [5]: 0% and 1%
- Population Mitotic Cells (%) [5]: 87%
- Population Normal (%) [5]: 91% and 88%
- Population Pyknosed Nuclei (%) [5]: 2% and 3%
- Population Tubulin-Different-Phenotype (%) [5]: 10% and 15%
- Total Cell Count [5]: 3082 and 2641
- Population Apoptotic (%) [6]: 50% and 52%
- Population Fragmented Nuclei (%) [6]: 5% and 3%
- Population Healthy Nuclei (%) [6]: 84% and 85%
- Population Hoechst High Intensity Objects (%) [6]: 11% and 8%
- Population Membrane Permeable-Phenotype (%) [6]: 1%
- Population Mitochondria Different-Phenotype (%) [6]: 8% and 9%
- Population Mitotic Cells (%) [6]: 50% and 47%
- Population Normal (%) [6]: 88% and 91%
- Population Pyknosed Nuclei (%) [6]: 9% and 11%
- Population Tubulin-Different-Phenotype (%) [6]: 12%
- Total Cell Count [6]: 751 and 603

Structure (SMILES): O=C1NC(=NCc2cccs2)SC1=Cc1ccc2ncccc2c1
- Population Apoptotic (%) [1]: 54% and 38%
- Population Fragmented Nuclei (%) [1]: 6% and 4%
- Population Healthy Nuclei (%) [1]: 78% and 85%
- Population Hoechst High Intensity Objects (%) [1]: 8% and 7%
- Population Membrane Permeable-Phenotype (%) [1]: 4% and 2%
- Population Mitochondria Different-Phenotype (%) [1]: 15% and 9%
- Population Mitotic Cells (%) [1]: 45% and 61%
- Population Normal (%) [1]: 91% and 92%
- Population Pyknosed Nuclei (%) [1]: 15% and 10%
- Population Tubulin-Different-Phenotype (%) [1]: 46% and 45%
- Total Cell Count [1]: 632 and 733
- Population Apoptotic (%) [2]: 54% and 69%
- Population Fragmented Nuclei (%) [2]: 1% and 2%
- Population Healthy Nuclei (%) [2]: 90% and 92%
- Population Hoechst High Intensity Objects (%) [2]: 3% and 6%
- Population Membrane Permeable-Phenotype (%) [2]: 4%
- Population Mitochondria Different-Phenotype (%) [2]: 21% and 19%
- Population Mitotic Cells (%) [2]: 45% and 30%
- Population Normal (%) [2]: 96% and 93%
- Population Pyknosed Nuclei (%) [2]: 7% and 5%
- Population Tubulin-Different-Phenotype (%) [2]: 78% and 72%
- Total Cell Count [2]: 644 and 684
- Population Apoptotic (%) [3]: 40% and 31%
- Population Fragmented Nuclei (%) [3]: 6% and 4%
- Population Healthy Nuclei (%) [3]: 84% and 89%
- Population Hoechst High Intensity Objects (%) [3]: 8%
- Population Membrane Permeable-Phenotype (%) [3]: 3% and 2%
- Population Mitochondria Different-Phenotype (%) [3]: 3% and 5%
- Population Mitotic Cells (%) [3]: 59% and 68%
- Population Normal (%) [3]: 91%
- Population Pyknosed Nuclei (%) [3]: 9% and 6%
- Population Tubulin-Different-Phenotype (%) [3]: 19% and 30%
- Total Cell Count [3]: 1066 and 1062
- Population Apoptotic (%) [4]: 63% and 77%
- Population Fragmented Nuclei (%) [4]: 2%
- Population Healthy Nuclei (%) [4]: 91% and 93%
- Population Hoechst High Intensity Objects (%) [4]: 6% and 5%
- Population Membrane Permeable-Phenotype (%) [4]: 2% and 1%
- Population Mitochondria Different-Phenotype (%) [4]: 9% and 12%
- Population Mitotic Cells (%) [4]: 36% and 22%
- Population Normal (%) [4]: 93% and 94%
- Population Pyknosed Nuclei (%) [4]: 5% and 4%
- Population Tubulin-Different-Phenotype (%) [4]: 57% and 55%
- Total Cell Count [4]: 699 and 690
- Population Apoptotic (%) [5]: 14% and 11%
- Population Fragmented Nuclei (%) [5]: 16% and 10%
- Population Healthy Nuclei (%) [5]: 80% and 86%
- Population Hoechst High Intensity Objects (%) [5]: 9% and 10%
- Population Membrane Permeable-Phenotype (%) [5]: 5%
- Population Mitochondria Different-Phenotype (%) [5]: 0% and 1%
- Population Mitotic Cells (%) [5]: 85% and 88%
- Population Normal (%) [5]: 90% and 89%
- Population Pyknosed Nuclei (%) [5]: 3%
- Population Tubulin-Different-Phenotype (%) [5]: 9% and 14%
- Total Cell Count [5]: 2821 and 2321
- Population Apoptotic (%) [6]: 45% and 59%
- Population Fragmented Nuclei (%) [6]: 8% and 7%
- Population Healthy Nuclei (%) [6]: 87% and 89%
- Population Hoechst High Intensity Objects (%) [6]: 8% and 7%
- Population Membrane Permeable-Phenotype (%) [6]: 2% and 0%
- Population Mitochondria Different-Phenotype (%) [6]: 3% and 5%
- Population Mitotic Cells (%) [6]: 54% and 40%
- Population Normal (%) [6]: 91% and 92%
- Population Pyknosed Nuclei (%) [6]: 3%
- Population Tubulin-Different-Phenotype (%) [6]: 21% and 26%
- Total Cell Count [6]: 740 and 737
